In ChEMBL document CHEMBL1148748, “Synthesis of specific bivalent probes that functionally interact with 5-HT(4) receptor dimers” (J Med Chem, 2007) one finds Activity and Ki data, which are given here for 17 compounds.

For experiment [1], the target named is T1, 5-hydroxytryptamine receptor 4 (Homo sapiens, UniProt Q13639). Nature of the experiment: Agonist activity at human 5HT4e receptor expressed in C6 cells assessed as cAMP accumulation relative to 5HT. It is filed as functional, cell-based. Also noted: concentration or dose not given beside the values. The gist of the method:
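C6 glial cells stably expressing h5-HT4(e), serum-starved 4 h, preincubated 15 min with 5 mM theophylline plus 10 µM pargyline, then compound with or without 5-HT (1 µM) 15 min at 37 °C; stopped with ice-cold 20% perchloric acid, neutralized; cAMP by radioimmunoassay; expressed as % of 5-HT response; two experiments in triplicate.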
(Cyclic AMP is a second messenger, typically raised through Gs and lowered through Gi signalling.)

The target in experiment [2] is T1, 5-hydroxytryptamine receptor 4. Nature of the experiment: Displacement of [3H]GR-113808 from human 5HT4e receptor expressed in C6 cells. It is filed as cell-based.
Experiment [3] shares this target. Kind of experiment: Activity at 5HT4 receptor fused with RLuc and YFP fusion proteins expressed in CHO cells by BRET dimerization assay relative to control. In kind it is functional, cell-based. Also noted: concentration or dose not given beside the values. In a few lines:
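CHO cells transiently cotransfected (Jet-PEI, 8 µg DNA per 100 mm dish) with C-terminal 5-HT4R-RLuc and 5-HT4R-YFP at equimolar amounts; membrane preparations incubated with ligand (1 µM, or dose-response) at 25 °C; coelenterazine h 5 µM final; 530/485 nm emission ratio minus RLuc-alone ratio gives BRET, in mBU; % of control; three experiments in duplicate.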
Background: In BRET a luciferase serves as donor, and the signal depends on an acceptor being close.

For experiment [4] the target is unchanged. Kind of experiment: Binding affinity to YFP fused 5HT4 receptor expressed in CHO cells. In kind it is cell-based.
Experiment [5] has the same target. Nature of the experiment: Binding affinity to Rluc fused 5HT4 receptor expressed in CHO cells. In kind it is cell-based.

pKi: −log10 of the molar value.

T1 sequence (Q13639 whole entry): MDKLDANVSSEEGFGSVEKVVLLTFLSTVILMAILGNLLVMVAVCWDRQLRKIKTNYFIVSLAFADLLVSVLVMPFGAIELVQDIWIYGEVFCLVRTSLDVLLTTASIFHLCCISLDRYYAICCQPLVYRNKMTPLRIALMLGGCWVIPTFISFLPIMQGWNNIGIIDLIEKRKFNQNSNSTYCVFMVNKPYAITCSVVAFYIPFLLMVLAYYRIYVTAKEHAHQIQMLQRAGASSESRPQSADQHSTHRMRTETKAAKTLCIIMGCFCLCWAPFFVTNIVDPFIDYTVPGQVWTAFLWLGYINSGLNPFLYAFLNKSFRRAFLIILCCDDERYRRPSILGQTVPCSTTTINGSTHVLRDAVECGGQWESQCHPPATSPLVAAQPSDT

What is called pKi is the Ki on a negative log10 scale, so that one unit is a factor of ten. On to `COc1cc(N)c(Cl)cc1C(=O)OCCN1CCC(CNC(=O)CCCN(CC#Cc2cccc(C#CCN(CCCC(=O)NCC3CCN(CCOC(=O)c4cc(Cl)c(N)cc4OC)CC3)C(=O)OC(C)(C)C)c2)C(=O)OC(C)(C)C)CC1`, for which the results for the Activity in experiment [1] and in experiment [3] were 6% and 108%, respectively. This compound also showed a pKi in experiment [2] of 7.40.
In the same order, the values of `COc1cc(N)c(Cl)cc1C(=O)OCCN1CCC(NC(=O)CCCCCNC(=O)C2CCN(CCOC(=O)c3cc(Cl)c(N)cc3OC)CC2)CC1` are 46%, 108% and 8.15.
Consider `Cn1cc(C(=O)OCC2CCN(CCNS(C)(=O)=O)CC2)c2ccccc21`, for which the Activity in experiment [1] is 1%; in experiment [3], 99%. The compound further showed a pKi in experiment [4] of 9.15.
Turning to `COc1cc(N)c(Cl)cc1C(=O)OCCN1CCC(NC(=O)CCCCCCCCCCN(CCCCCCCCCCC(=O)NC2CCN(CCOC(=O)c3cc(Cl)c(N)cc3OC)CC2)CC(=O)NCC2CCNCC2)CC1`, the figures for the Activity in experiment [1] and in experiment [3] were 10% and 114%, respectively.
For the compound `COc1cc(N)c(Cl)cc1C(=O)OCCN1CCC(CNC(=O)CN(CC#Cc2ccc(C#CCN(CC(=O)NCC3CCN(CCOC(=O)c4cc(Cl)c(N)cc4OC)CC3)C(=O)OC(C)(C)C)cc2)C(=O)OC(C)(C)C)CC1`, the Activity was found to be 49% in experiment [1] and 107% in experiment [3]. The pKi in experiment [2] is 7.36.
The matching figures for `COc1cc(N)c(Cl)cc1C(=O)OCCN1CCC(NC(=O)CCCN(CC#Cc2ccc(C#CCN(CCCC(=O)NC3CCN(CCOC(=O)c4cc(Cl)c(N)cc4OC)CC3)C(=O)OC(C)(C)C)cc2)C(=O)OC(C)(C)C)CC1`: 35%, 106% and 7.74.
The matching figures for `COc1cc(N)c(Cl)cc1C(=O)OCCN1CCC(CNC(=O)CCCN(CCCc2ccc(CCCN(CCCC(=O)NCC3CCN(CCOC(=O)c4cc(Cl)c(N)cc4OC)CC3)C(=O)OC(C)(C)C)cc2)C(=O)OC(C)(C)C)CC1`: 9%, 115% and 7.82.
`COc1cc(N)c(Cl)cc1C(=O)OCCN1CCC(NC(=O)CCCCCCCCCCNC(=O)C2CCN(CCOC(=O)c3cc(Cl)c(N)cc3OC)CC2)CC1`: the Activity in experiment [1] was found to be 5%; in experiment [3], 110%.
As for `COc1cc(N)c(Cl)cc1C(=O)OCCN1CCC(NC(=O)CCCN(CC#Cc2cccc(C#CCN(CCCC(=O)NC3CCN(CCOC(=O)c4cc(Cl)c(N)cc4OC)CC3)C(=O)OC(C)(C)C)c2)C(=O)OC(C)(C)C)CC1`, the Activity in experiment [1] was found to be 8%; in experiment [3], 109%. The pKi in experiment [2] was 8.10.
The matching figures for `COc1cc(N)c(Cl)cc1C(=O)OCCN1CCC(CNC(=O)CN(CCCc2ccc(CCCN(CC(=O)NCC3CCN(CCOC(=O)c4cc(Cl)c(N)cc4OC)CC3)C(=O)OC(C)(C)C)cc2)C(=O)OC(C)(C)C)CC1`: 18%, 114% and 7.72.
In the same order, the values of `COc1cc(N)c(Cl)cc1C(=O)OCCN1CCC(CNC(=O)CCCN(CCCc2cccc(CCCN(CCCC(=O)NCC3CCN(CCOC(=O)c4cc(Cl)c(N)cc4OC)CC3)C(=O)OC(C)(C)C)c2)C(=O)OC(C)(C)C)CC1` are 5%, 108% and 7.64.
In the case of `COc1cc(N)c(Cl)cc1C(=O)OCCN1CCC(NC(=O)CCCCCCCCCCNc2nc(NCCCCCCCCCCC(=O)NC3CCN(CCOC(=O)c4cc(Cl)c(N)cc4OC)CC3)nc(NCc3ccccc3)n2)CC1`, the Activity in experiment [1] was found to be 12%; in experiment [3], 114%.
In the case of `COc1cc(N)c(Cl)cc1C(=O)OCCN1CCC(CNC(=O)CCCN(CC#Cc2ccc(C#CCN(CCCC(=O)NCC3CCN(CCOC(=O)c4cc(Cl)c(N)cc4OC)CC3)C(=O)OC(C)(C)C)cc2)C(=O)OC(C)(C)C)CC1`, the figures for the Activity in experiment [1] and in experiment [3] were 1% and 115%, respectively. This compound also showed a pKi in experiment [2] of 7.60.
As to `COc1cc(N)c(Cl)cc1C(=O)OCCN1CCCCC1`, the Activity turned out to be 45% in experiment [1] and 101% in experiment [3].
Turning to `COc1cc(N)c(Cl)cc1C(=O)OCCN1CCC(CCNC(=O)CCCCCCCCCCC(=O)NCCC2CCN(CCOC(=O)c3cc(Cl)c(N)cc3OC)CC2)CC1`, the Activity in experiment [1] was 6%; in experiment [3] it was 108%. The compound also showed a pKi in experiment [2] of 8.05.
As to `COc1cc(N)c(Cl)cc1C(=O)OCCN1CCC(NC(=O)CCCN(CCCc2ccc(CCCN(CCCC(=O)NC3CCN(CCOC(=O)c4cc(Cl)c(N)cc4OC)CC3)C(=O)OC(C)(C)C)cc2)C(=O)OC(C)(C)C)CC1`, the Activity in experiment [1] amounted to 21%; in experiment [3], 118%. Besides, the pKi is 7.92 in experiment [2], 8.00 in experiment [5] and 8.00 in experiment [4].
On to `COc1cc(N)c(Cl)cc1C(=O)OCCN1CCC(NC(=O)CCCN(CCCc2ccc(CCCN(CCCC(=O)NC3CCCCC3)C(=O)OC(C)(C)C)cc2)C(=O)OC(C)(C)C)CC1`, for which the Activity in experiment [1] came to 17%; in experiment [3], 105%. This compound showed a pKi in experiment [2] of 7.47.
